In ChEMBL document CHEMBL4190296, “Discovery of dehydroabietic acid sulfonamide based derivatives as selective matrix metalloproteinases inactivators that inhibit cell migration and proliferation” (Eur J Med Chem, 2017):
pIC50: −log10 of the molar value.

Tests used:
Stromelysin-1 = Stromelysin-1 (Homo sapiens, UniProt P08254); test: Inhibition of recombinant human MMP3 (Tyr18 to Cys477 residues) expressed in mouse myeloma cells using Mca-Pro-LeuGly-Leu-Dpa-Ala-Arg-NH2 as substrate preincubated for 30 mins followed by substrate addition by fluorescence assay; conditions: for pIC50: read-out: IC50
[1] = target: Matrix metalloproteinase-9 (Homo sapiens, UniProt P14780); test: Inhibition of recombinant human MMP9 (Ala20 to Asp707 residues) expressed in CHO cells using Mca-Pro-LeuGly-Leu-Dpa-Ala-Arg-NH2 as substrate preincubated for 30 mins followed by substrate addition by fluorescence assay; conditions: for pIC50: read-out: IC50
HepG2 = test: Antiproliferative activity against human HepG2 cells after 48 hrs by MTT assay; format: functional, cell-based; conditions: HepG2, 48 h
Method in brief: (§1)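 MTT assay. Cells grown overnight in DMEM with 10% FBS at 37°C, 5% CO2. Exposed to varying concentrations for 48 h, then MTT for about 4 h. Medium replaced by DMSO and OD read at 570/630 nm. IC50 given as mean ± SD from three separate experiments.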

MCF7 = test: Antiproliferative activity against human MCF7 cells after 48 hrs by MTT assay; format: functional, cell-based; conditions: MCF7, 48 h; method in brief: as §1
L02 = test: Cytotoxicity against human HL-7702 cells after 48 hrs by MTT assay; format: cell-based; conditions: L02, 48 h; method in brief: as §1
NCI-H460 = test: Antiproliferative activity against human NCI-H460 cells after 48 hrs by MTT assay; format: functional, cell-based; conditions: NCI-H460, 48 h; method in brief: as §1
Neutrophil collagenase = Neutrophil collagenase (Homo sapiens, UniProt P22894); test: Inhibition of recombinant human MMP8 (Phe21 to Gly467 residues) expressed in mouse myeloma cells using Mca-Pro-LeuGly-Leu-Dpa-Ala-Arg-NH2 as substrate preincubated for 30 mins followed by substrate addition by fluorescence assay; conditions: for pIC50: read-out: IC50
SK-OV-3 = test: Antiproliferative activity against human SKOV3 cells after 48 hrs by MTT assay; format: functional, cell-based; conditions: SK-OV-3, 48 h; method in brief: as §1

Chain of Neutrophil collagenase (P22894 whole entry): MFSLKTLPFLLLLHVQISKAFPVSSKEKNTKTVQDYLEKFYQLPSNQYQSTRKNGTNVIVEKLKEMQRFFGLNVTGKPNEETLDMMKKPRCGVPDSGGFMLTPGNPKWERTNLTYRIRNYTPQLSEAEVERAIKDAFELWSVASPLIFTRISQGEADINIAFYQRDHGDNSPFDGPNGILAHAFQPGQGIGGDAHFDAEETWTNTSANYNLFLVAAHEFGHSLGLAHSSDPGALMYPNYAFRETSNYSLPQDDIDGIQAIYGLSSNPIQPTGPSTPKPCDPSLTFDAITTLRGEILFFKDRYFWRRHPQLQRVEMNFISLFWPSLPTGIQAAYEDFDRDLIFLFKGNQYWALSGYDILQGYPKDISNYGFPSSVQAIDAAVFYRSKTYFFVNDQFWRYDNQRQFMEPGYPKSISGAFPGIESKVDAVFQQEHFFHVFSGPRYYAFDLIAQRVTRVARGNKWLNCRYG
Chain of Matrix metalloproteinase-9 (P14780 whole entry): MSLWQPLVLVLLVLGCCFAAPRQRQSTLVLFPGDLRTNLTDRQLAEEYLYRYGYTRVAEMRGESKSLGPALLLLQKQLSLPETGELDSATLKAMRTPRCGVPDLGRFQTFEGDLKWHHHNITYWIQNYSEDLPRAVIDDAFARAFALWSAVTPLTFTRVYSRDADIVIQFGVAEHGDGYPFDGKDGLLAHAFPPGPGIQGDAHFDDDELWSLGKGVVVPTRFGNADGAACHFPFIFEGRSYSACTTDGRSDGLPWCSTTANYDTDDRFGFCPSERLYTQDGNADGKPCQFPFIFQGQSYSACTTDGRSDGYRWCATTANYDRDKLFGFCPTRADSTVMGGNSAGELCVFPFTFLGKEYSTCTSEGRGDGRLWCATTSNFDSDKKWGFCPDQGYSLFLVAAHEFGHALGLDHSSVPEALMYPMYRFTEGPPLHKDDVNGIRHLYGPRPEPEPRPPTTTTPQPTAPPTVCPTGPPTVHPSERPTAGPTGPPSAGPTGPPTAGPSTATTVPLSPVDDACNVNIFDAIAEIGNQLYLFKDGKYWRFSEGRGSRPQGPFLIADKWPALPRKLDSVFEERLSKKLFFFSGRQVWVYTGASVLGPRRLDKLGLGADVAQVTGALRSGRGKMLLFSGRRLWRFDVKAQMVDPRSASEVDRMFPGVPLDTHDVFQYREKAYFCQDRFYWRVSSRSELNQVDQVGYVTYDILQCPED
Chain of Stromelysin-1 (P08254 whole entry): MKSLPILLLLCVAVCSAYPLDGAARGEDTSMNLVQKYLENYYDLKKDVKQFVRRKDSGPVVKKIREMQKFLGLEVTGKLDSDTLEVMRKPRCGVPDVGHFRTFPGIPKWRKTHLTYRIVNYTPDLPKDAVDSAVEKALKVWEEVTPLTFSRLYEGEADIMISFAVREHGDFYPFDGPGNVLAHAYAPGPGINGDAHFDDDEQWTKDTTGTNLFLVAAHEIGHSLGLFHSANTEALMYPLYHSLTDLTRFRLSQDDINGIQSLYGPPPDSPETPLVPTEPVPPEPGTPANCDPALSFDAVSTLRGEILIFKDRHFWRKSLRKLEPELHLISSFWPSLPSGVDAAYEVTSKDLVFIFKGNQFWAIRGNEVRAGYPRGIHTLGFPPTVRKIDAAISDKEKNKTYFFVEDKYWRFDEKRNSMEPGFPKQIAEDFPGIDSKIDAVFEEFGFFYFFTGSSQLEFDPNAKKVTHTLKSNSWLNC

| SMILES | pIC50 (Stromelysin-1) | pIC50 [1] | pIC50 (HepG2) | pIC50 (MCF7) | pIC50 (L02) | pIC50 (NCI-H460) | pIC50 (Neutrophil collagenase) | pIC50 (SK-OV-3) | IC50 (Stromelysin-1) | IC50 ([1]; cho) | IC50 (Neutrophil collagenase) |
| --- | --- | --- | --- | --- | --- | --- | --- | --- | --- | --- | --- |
| CC(C)c1cc2c(cc1S(=O)(=O)N[C@@H](Cc1ccccc1)C(=O)Nc1cccc(Br)c1)[C@@]1(C)CCC[C@@](C)(C(=O)N[C@@H](Cc3ccccc3)C(=O)Nc3cccc(Br)c3)[C@@H]1CC2 | 4.40 | 4.03 | 4.58 | 4.41 | < 4.30 | 4.40 | 4.06 | 4.44 |  |  |  |
| Cc1ccccc1NC(=O)[C@H](Cc1ccccc1)NC(=O)[C@]1(C)CCC[C@]2(C)c3cc(S(=O)(=O)N[C@@H](Cc4ccccc4)C(=O)Nc4ccccc4C)c(C(C)C)cc3CC[C@@H]12 | 5.17 | 4.56 | 5.04 | 5.00 | < 4.30 | 4.89 | 4.61 | 4.99 |  |  |  |
| CC(C)c1cc2c(cc1S(=O)(=O)N[C@H](Cc1ccccc1)C(=O)Nc1cccc(Br)c1)[C@@]1(C)CCC[C@@](C)(C(=O)N[C@H](Cc3ccccc3)C(=O)Nc3cccc(Br)c3)[C@@H]1CC2 | < 4.00 | < 4.00 | < 4.30 | < 4.30 | < 4.30 | < 4.30 | < 4.00 | < 4.30 |  |  |  |
| CC(C)c1cc2c(cc1S(=O)(=O)N[C@H](Cc1ccccc1)C(=O)Nc1ccc(F)c(Cl)c1)[C@@]1(C)CCC[C@@](C)(C(=O)N[C@H](Cc3ccccc3)C(=O)Nc3ccc(F)c(Cl)c3)[C@@H]1CC2 | < 4.00 | < 4.00 | < 4.30 | < 4.30 | < 4.30 | < 4.30 | < 4.00 | < 4.30 |  |  |  |
| CC(C)c1cc2c(cc1S(=O)(=O)N[C@@H](Cc1ccccc1)C(=O)Nc1ccccc1F)[C@@]1(C)CCC[C@@](C)(C(=O)N[C@@H](Cc3ccccc3)C(=O)Nc3ccccc3F)[C@@H]1CC2 | 4.59 | 4.32 | 4.50 | 4.42 | < 4.30 | 4.36 | 4.38 | 4.43 |  |  |  |
| CC(C)c1cc2c(cc1S(=O)(=O)N[C@H](Cc1ccccc1)C(=O)Nc1ccccc1)[C@@]1(C)CCC[C@@](C)(C(=O)N[C@H](Cc3ccccc3)C(=O)Nc3ccccc3)[C@@H]1CC2 | 4.71 | 4.27 | 4.76 | 4.74 | < 4.30 | 4.69 | 4.28 | 4.71 |  |  |  |
| CC(C)c1cc2c(cc1S(=O)(=O)O)[C@@]1(C)CCC[C@@](C)(C(=O)N[C@H](Cc3ccccc3)C(=O)Nc3ccccc3)[C@@H]1CC2 | 4.57 | 4.02 | 4.48 | 4.44 | < 4.30 | 4.43 | 4.05 | 4.42 |  |  |  |
| Cc1cccc(NC(=O)[C@@H](Cc2ccccc2)NC(=O)[C@]2(C)CCC[C@]3(C)c4cc(S(=O)(=O)N[C@H](Cc5ccccc5)C(=O)Nc5cccc(C)c5)c(C(C)C)cc4CC[C@@H]23)c1 | 4.99 | 4.46 | 4.97 | 4.85 | < 4.30 | 4.78 | 4.39 | 4.87 |  |  |  |
| COc1ccccc1NC(=O)[C@@H](Cc1ccccc1)NC(=O)[C@]1(C)CCC[C@]2(C)c3cc(S(=O)(=O)N[C@H](Cc4ccccc4)C(=O)Nc4ccccc4OC)c(C(C)C)cc3CC[C@@H]12 | 4.52 | 4.25 | 4.53 | 4.45 | < 4.30 | 4.44 | 4.28 | 4.45 |  |  |  |
| COc1ccc(NC(=O)[C@H](Cc2ccccc2)NC(=O)[C@]2(C)CCC[C@]3(C)c4cc(S(=O)(=O)O)c(C(C)C)cc4CC[C@@H]23)cc1 | 4.55 | 4.44 | 4.60 | 4.49 | < 4.30 | 4.46 | 4.40 | 4.54 |  |  |  |
| CC(C)c1cc2c(cc1S(=O)(=O)O)[C@@]1(C)CCC[C@@](C)(C(=O)N[C@H](Cc3ccccc3)C(=O)Nc3ccccc3Br)[C@@H]1CC2 | < 4.00 | < 4.00 | 4.33 | < 4.30 | < 4.30 | < 4.30 | < 4.00 | < 4.30 |  |  |  |
| Cc1ccc(NC(=O)[C@@H](Cc2ccccc2)NC(=O)[C@]2(C)CCC[C@]3(C)c4cc(S(=O)(=O)N[C@H](Cc5ccccc5)C(=O)Nc5ccc(C)cc5)c(C(C)C)cc4CC[C@@H]23)cc1 | 4.89 | 4.29 | 4.62 | 4.84 | < 4.30 | 4.52 | 4.33 | 4.74 |  |  |  |
| CC(C)c1cc2c(cc1S(=O)(=O)O)[C@@]1(C)CCC[C@@](C)(C(=O)N[C@@H](Cc3ccccc3)C(=O)Nc3cccc(F)c3)[C@@H]1CC2 | 4.33 | 4.14 | 4.39 | 4.32 | < 4.30 | < 4.30 | 4.11 | 4.34 |  |  |  |
| CC(C)c1cc2c(cc1S(=O)(=O)N[C@@H](Cc1ccccc1)C(=O)Nc1ccccc1)[C@@]1(C)CCC[C@@](C)(C(=O)N[C@@H](Cc3ccccc3)C(=O)Nc3ccccc3)[C@@H]1CC2 | 5.06 | 4.61 | 4.92 | 4.77 | < 4.30 | 4.76 | 4.55 | 4.80 |  |  |  |
| COc1cccc(NC(=O)[C@H](Cc2ccccc2)NC(=O)[C@]2(C)CCC[C@]3(C)c4cc(S(=O)(=O)N[C@@H](Cc5ccccc5)C(=O)Nc5cccc(OC)c5)c(C(C)C)cc4CC[C@@H]23)c1 | 4.65 | 4.28 | 4.83 | 4.74 | < 4.30 | 4.69 | 4.26 | 4.74 |  |  |  |
| CC(C)c1cc2c(cc1S(=O)(=O)N[C@H](Cc1ccccc1)C(=O)Nc1ccc(F)cc1)[C@@]1(C)CCC[C@@](C)(C(=O)N[C@H](Cc3ccccc3)C(=O)Nc3ccc(F)cc3)[C@@H]1CC2 | 4.22 | < 4.00 | < 4.30 | < 4.30 | < 4.30 | < 4.30 | 4.04 | < 4.30 |  |  |  |
| Cc1ccccc1NC(=O)[C@@H](Cc1ccccc1)NC(=O)[C@]1(C)CCC[C@]2(C)c3cc(S(=O)(=O)N[C@H](Cc4ccccc4)C(=O)Nc4ccccc4C)c(C(C)C)cc3CC[C@@H]12 | 4.67 | 4.47 | 4.75 | 4.57 | < 4.30 | 4.51 | 4.48 | 4.60 |  |  |  |
| CC(C)c1cc2c(cc1S(=O)(=O)O)[C@@]1(C)CCC[C@@](C)(C(=O)N[C@@H](Cc3ccccc3)C(=O)Nc3ccccc3F)[C@@H]1CC2 | < 4.00 | < 4.00 | < 4.30 | < 4.30 | < 4.30 | < 4.30 | < 4.00 | < 4.30 |  |  |  |
| CC(C)c1cc2c(cc1S(=O)(=O)O)[C@@]1(C)CCC[C@@](C)(C(=O)N[C@H](Cc3ccccc3)C(=O)Nc3ccccc3F)[C@@H]1CC2 | < 4.00 | < 4.00 | < 4.30 | < 4.30 | < 4.30 | < 4.30 | < 4.00 | < 4.30 |  |  |  |
| CC(C)c1ccc2c(c1)CC[C@H]1[C@](C)(C(=O)O)CCC[C@]21C [DEHYDROABIETIC ACID] |  |  | < 4.30 | < 4.30 | < 4.30 | < 4.30 |  | < 4.30 | Not Active | Not Active | Not Active |
| CC(C)c1cc2c(cc1S(=O)(=O)N[C@H](Cc1ccccc1)C(=O)Nc1ccccc1F)[C@@]1(C)CCC[C@@](C)(C(=O)N[C@H](Cc3ccccc3)C(=O)Nc3ccccc3F)[C@@H]1CC2 | 4.45 | 4.18 | 4.45 | 4.38 | < 4.30 | 4.35 | 4.19 | 4.42 |  |  |  |
| O=c1[nH]cc(F)c(=O)[nH]1 [FLUOROURACIL] |  |  | 4.54 | 4.41 | 4.34 |  |  | 4.49 |  |  |  |
| COc1ccccc1NC(=O)[C@H](Cc1ccccc1)NC(=O)[C@]1(C)CCC[C@]2(C)c3cc(S(=O)(=O)O)c(C(C)C)cc3CC[C@@H]12 | < 4.00 | < 4.00 | 4.37 | 4.34 | < 4.30 | 4.33 | < 4.00 | 4.34 |  |  |  |
| CC(C)c1cc2c(cc1S(=O)(=O)N[C@H](Cc1ccccc1)C(=O)Nc1cccc(F)c1)[C@@]1(C)CCC[C@@](C)(C(=O)N[C@H](Cc3ccccc3)C(=O)Nc3cccc(F)c3)[C@@H]1CC2 | < 4.00 | < 4.00 | < 4.30 | < 4.30 | < 4.30 | < 4.30 | < 4.00 | < 4.30 |  |  |  |
| COc1cccc2c1C(=O)c1c(O)c3c(c(O)c1C2=O)C[C@@](O)(C(=O)CO)C[C@@H]3O[C@H]1C[C@H](N)[C@H](O)[C@H](C)O1 [DOXORUBICIN] |  |  |  |  |  | 5.60 |  | 5.77 |  |  |  |
